Laboratory results published in ChEMBL document CHEMBL1124401, “1-(2,3-Dideoxy-beta-D-glycero-pent-2-enofuranosyl)thymine. A highly potent and selective anti-HIV agent” (J Med Chem, 1989).

Key:
[1] = tested on: Human immunodeficiency virus; assay: The inhibition of compound was determined by reverse transcriptase assay using DNA as template; assay type: functional
Summary of the method: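 HIV reverse transcriptase assay (DNA-dependent DNA polymerase activity) with poly(dA):oligo(dT) as DNA template/primer. Various triphosphate concentrations were tested, and Ki was derived from Dixon plots.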

[2] = tested on: Human immunodeficiency virus; assay: The inhibition of compound was determined by reverse transcriptase assay using RNA as template; assay type: functional
Summary of the method: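 HIV reverse transcriptase assay with poly(rA):oligo(dT) as RNA template/primer. Various triphosphate concentrations were tested, and Ki was derived from Dixon plots.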

CCRF-CEM [3] = assay: In vitro antiviral test was performed on HIV(LAV strain) infected CEM cells; assay type: functional; conditions: Homo sapiens, read-out: ID50 (the source's name)
Summary of the method: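 CEM-F cells infected with about 30 TCID50 of HIV (LAV strain), held 45 min at 37 °C, then given compound at various concentrations in culture medium and incubated 8 days. Virus expression read as p24 gag antigen in culture supernatant by sandwich/enzyme-capture ELISA. ID50 (μM) taken as the dose inhibiting 50% of virus expression.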

[4] = Cellular toxicity was measured in normal human granulocyte-monocyte progenitor cells (CFU-GM); conditions: read-out: ID50 (the source's name)
CCRF-CEM [5] = assay: Cellular toxicity measured in CEM cells
[6] = The 90% inhibitory concentration expresses cellular toxicity measured against normal human granulocyte-monocyte cells
[7] = The 50% inhibitory concentration expresses cellular toxicity measured against normal human erythrocyte progenitor cells (BFU-E); conditions: read-out: ID50 (the source's name)
[8] = The 50% inhibitory concentration expresses cellular toxicity measured against normal human granulocyte-monocyte cells
CCRF-CEM [9] = assay: Cellular toxicity was measured in CEM cells after 8 days by using a [3H]- thymidine uptake assay; assay type: cell-based; conditions: human, 192 h, read-out: TCID50
Summary of the method: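 Uninfected CEM cells treated with various compound concentrations for 8 days; cytotoxicity read by [3H]thymidine uptake and expressed as 50% tissue culture inhibitory dose (TCID50).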

| Compound | Ki [1] [µM] | Ki [2] [µM] | IC50 (CCRF-CEM [3]) [µM] | CC50 [4] [µM] | CC50 (CCRF-CEM [5]) [µM] | ID90 [6] [µM] | CC50 [7] [µM] | ID50 [8] [µM] | CC50 (CCRF-CEM [9]) [µM] |
| --- | --- | --- | --- | --- | --- | --- | --- | --- | --- |
| Cc1cn([C@H]2C[C@H](N=[N+]=[N-])[C@@H](COP(=O)(O)OP(=O)(O)OP(=O)(O)O)O2)c(=O)[nH]c1=O [ZIDOVUDINE TRIPHOSPHATE] | 84 | 0.007 | – | – | – | – | – | – | – |
| Cc1cn([C@H]2C[C@H](N=[N+]=[N-])[C@@H](CO)O2)c(=O)[nH]c1=O [ZIDOVUDINE] | – | – | 0.1 | 1 | 29 | 20 | 6.7 | – | – |
| Cc1cn([C@H]2CC[C@@H](COP(=O)(O)OP(=O)(O)OP(=O)(O)O)O2)c(=O)[nH]c1=O | 84 | 0.05 | – | – | – | – | – | – | – |
| Cc1cn([C@H]2C=C[C@@H](COP(=O)(O)OP(=O)(O)OP(=O)(O)O)O2)c(=O)[nH]c1=O [STAVUDINE TRIPHOSPHATE] | 70 | 0.032 | – | – | – | – | – | – | – |
| Cc1cn([C@H]2C=C[C@@H](CO)O2)c(=O)[nH]c1=O [STAVUDINE] | – | – | 0.15 | – | – | > 100 | 10 | 100 | 90 |
